The record followed here is ChEMBL document CHEMBL4364287, “Enhanced Inhibition of Influenza A Virus Adhesion by Di- and Trivalent Hemagglutinin Inhibitors” (J Med Chem, 2019).

The source made the active and inactive calls. No cut-off for these calls is given here.

In data set [1] the test system is Influenza A virus. Kind of data set: Antiviral activity against Influenza A virus WU95 expressing Influenza A virus (A/Netherlands/178/1995(H3N2)) H3 hemagglutinin infected in MDCK2 cells at 30 nM preincubated with virus for 4 hrs followed by cell infection and measured after 2 hrs in presence of 20 nM NA inhibitor oseltamivir carboxylate by DAPI staining-based assay. Format: functional, organism-based. In short, it runs like this:
(§1)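 WU95 was preincubated 4 h at room temperature in Opti-mem with or without 15 µM compound, ±10 µM oseltamivir carboxylate. The mixture was diluted 500-fold onto confluent MDCK-II for 2 h, giving end concentrations of 30 nM compound, 20 nM OC and MOI 0.01. Cells were washed, kept overnight at 37 °C with 10 nM bafilomycin, then fixed and nucleoprotein-immunostained.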

A short description of data set [2]: Inhibition of Influenza A virus (A/Netherlands/178/1995(H3N2)) H3 hemagglutinin expressed in Influenza virus WU95 assessed as reduction in human erythrocytes hemagglutination preincubated for 4 hrs followed by erythrocytes addition and measured after 2 hrs. Format: cell-based. In short, it runs like this:
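Four hemagglutination units of virus were preincubated 4 h at room temperature with limiting compound dilutions in the presence of oseltamivir carboxylate. Then 0.5% (v/v) erythrocytes were added for 2 h at 4 °C. The lowest inhibiting concentration was recorded; two experiments were run in duplicate and means are reported.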

Data set [3] has as its system Influenza A virus (A/Netherlands/178/1995(H3N2)). As to the kind of experiment: Potency index, ratio of compound 8 IC50 to test compound IC50 for Inhibition of Influenza A virus (A/Netherlands/178/1995(H3N2)) H3 hemagglutinin expressed in Influenza virus WU95 assessed as reduction in human erythrocytes hemagglutination. Format: cell-based.
Data set [4] has as its system Influenza A virus (A/Bilthoven/1761/1976(H3N2)). Kind of data set: Inhibition of sensor loaded biotinylated-LAMP1 binding to Influenza A virus (A/Bilthoven/1761/1976(H3N2)) H3 hemagglutinin expressed in Influenza virus VI75 at 3 uM in presence of NA inhibitor oseltamivir carboxylate by biolayer interferometric analysis. In short, it runs like this:
(§2)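 BLI with streptavidin sensors loaded to saturation with biotinylated LAMP1 (PBS, pH 7.4). VI75 virus was preincubated 4 h at room temperature with 3 µM compound, without or with 10 µM oseltamivir carboxylate. Initial virus binding rate was compared with a compound-free control.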
Background: BLI is a label-free optical method that tracks binding on a fibre tip over time.

Data set [5] relates to Influenza A virus (A/Netherlands/178/1995(H3N2)). As to the kind of experiment: Inhibition of sensor loaded biotinylated-LAMP1 binding to Influenza A virus (A/Netherlands/178/1995(H3N2)) H3 hemagglutinin expressed in Influenza virus WU95 at 3 uM in presence of NA inhibitor oseltamivir carboxylate by biolayer interferometric analysis. In short, it runs like this:
(§3)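 OctetRed BLI: streptavidin sensors were saturated with biotinylated LAMP1 in PBS pH 7.4. They were dipped into WU95 (8 HAU, 2.5 × 10^8 particles per well) preincubated 4 h at room temperature with compound and 10 µM (end concentration) oseltamivir carboxylate. Initial binding rate was compared with a no-compound control.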

Data set [6] relates to Influenza A virus (A/Bilthoven/1761/1976(H3N2)). As to the kind of experiment: Inhibition of sensor loaded biotinylated-LAMP1 binding to Influenza A virus (A/Bilthoven/1761/1976(H3N2)) H3 hemagglutinin expressed in Influenza virus VI75 at 3 uM by biolayer interferometric analysis. The gist of the method:
as §2

Data set [7] has as its system Influenza A virus (A/Netherlands/178/1995(H3N2)). Kind of data set: Potency index, ratio of compound 7 IC50 to test compound IC50 for inhibition of sensor loaded biotinylated-LAMP1 binding to Influenza A virus (A/Netherlands/178/1995(H3N2)) H3 hemagglutinin expressed in Influenza virus WU95.
The subject of data set [8] is Influenza A virus. As to the kind of experiment: Antiviral activity against Influenza A virus WU95 expressing Influenza A virus (A/Netherlands/178/1995(H3N2)) H3 hemagglutinin infected in MDCK2 cells at 30 nM preincubated with virus for 4 hrs followed by cell infection and measured after 2 hrs by DAPI staining-based assay. Format: functional, organism-based. In short, it runs like this:
as §1

A short description of data set [9]: Inhibition of sensor loaded biotinylated-LAMP1 binding to Influenza A virus (A/Netherlands/178/1995(H3N2)) H3 hemagglutinin expressed in Influenza virus WU95 in presence of NA inhibitor oseltamivir carboxylate by biolayer interferometric analysis. The gist of the method:
as §3

Data set [10] concerns Influenza A virus. As to the kind of experiment: Antiviral activity against Influenza A virus WU95 expressing Influenza A virus (A/Netherlands/178/1995(H3N2)) H3 hemagglutinin infected in MDCK2 cells preincubated with virus for 4 hrs followed by cell infection and measured at 7 hrs post-infection by DAPI staining-based assay. Format: functional, organism-based. The gist of the method: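 Single-cycle infection: WU95 in Opti-mem was preincubated 4 h at room temperature with varying compound concentrations. Confluent MDCK-II cells were inoculated in triplicate at MOI 0.005 and fixed at 7 h post-infection in methanol (−20 °C, 5 min). Cells were immunostained for nucleoprotein (HB65, Alexa 488 secondary), counterstained with DAPI, and infected cells per well were counted.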

Data set [11] is described as follows: Inhibition of sensor loaded biotinylated-LAMP1 binding to Influenza A virus (A/Netherlands/602/2009(H1N1)) […] by biolayer interferometric analysis.
Data set [12] relates to MDCK-II. As to the kind of experiment: Cytotoxicity against MDCK2 cells assessed as reduction in cell viability measured after 24 hrs by WST1 assay. Format: cell-based, Canis lupus familiaris. The conditions noted are these: dog. The gist of the method:
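MDCK-II cells were incubated 24 h in Opti-mem with compounds at different concentrations. Cell number and viability were then read by WST-1 assay.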
Background: Formazan colour is commonly taken as a measure of viable cells.

In data set [13] the test system is Influenza A virus. Kind of data set: Antiviral activity against Influenza A virus WU95 expressing Influenza A virus (A/Netherlands/178/1995(H3N2)) H3 hemagglutinin infected in MDCK2 cells assessed as reduction in virus-induced cytopathogenicity preincubated with virus for 4 hrs followed by cell infection and measured after 3 days by DAPI staining-based assay. Format: functional, organism-based. The gist of the method:
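WU95 virus was preincubated 4 h at room temperature in Opti-mem with varying compound concentrations. It was then inoculated onto confluent MDCK-II cells at MOI 0.005 and held 3 days with 1 µg/ml TPCK-trypsin to allow multiple rounds of infection. Cells were fixed and DAPI-stained, and monolayers inspected visually; absence of stained cells was taken as cell killing.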
In general terms: Damage to the host cells serves as the signal in cytopathic effect assays.

Data set [14] has as its system Influenza A virus (A/duck/Hunan/795/2002(H5N1)). Kind of data set: Inhibition of sensor loaded biotinylated-LAMP1 binding to Influenza A virus (A/duck/Hunan/795/2002 (H5N1)) […] expressed in Influenza virus H5N1 by biolayer interferometric analysis relative to control.

Turning to `CC(=O)N[C@H]1[C@H](O[C@H]2[C@@H](O)[C@@H](CO)O[C@@H](O[C@H]3[C@H](O)[C@@H](O)[C@H](n4cc(-c5ccc(-c6cn(CCCC(=O)Nc7cccc(-c8cc(-c9cccc(NC(=O)CCCn%10cc(-c%11ccc(-c%12cn([C@@H]%13O[C@H](CO)[C@@H](O[C@@H]%14O[C@H](CO)[C@H](O)[C@H](O[C@@H]%15O[C@H](CO)[C@@H](O[C@@H]%16O[C@H](CO[C@]%17(C(=O)O)C[C@H](O)[C@@H](NC(C)=O)[C@H]([C@H](O)[C@H](O)CO)O%17)[C@H](O)[C@H](O)[C@H]%16O)[C@H](O)[C@H]%15NC(C)=O)[C@H]%14O)[C@H](O)[C@H]%13O)nn%12)cc%11)nn%10)c9)cc(-c9cccc(NC(=O)CCCn%10cc(-c%11ccc(-c%12cn([C@@H]%13O[C@H](CO)[C@@H](O[C@@H]%14O[C@H](CO)[C@H](O)[C@H](O[C@@H]%15O[C@H](CO)[C@@H](O[C@@H]%16O[C@H](CO[C@]%17(C(=O)O)C[C@H](O)[C@@H](NC(C)=O)[C@H]([C@H](O)[C@H](O)CO)O%17)[C@H](O)[C@H](O)[C@H]%16O)[C@H](O)[C@H]%15NC(C)=O)[C@H]%14O)[C@H](O)[C@H]%13O)nn%12)cc%11)nn%10)c9)c8)c7)nn6)cc5)nn4)O[C@@H]3CO)[C@@H]2O)O[C@H](CO)[C@@H](O[C@@H]2O[C@H](CO)[C@H](O)[C@H](O)[C@H]2O)[C@@H]1O`, the outcome in data set [1] and in data set [8] was Active. Moreover, in [2], the Ki – broadly, the equilibrium dissociation constant of an inhibitor or competing ligand from its target – was 10.3 µM. Also, the Ratio IC50 in data set [3] is 35; in data set [7] it was 428. The inhibition result in data set [4], in data set [5] and in data set [6] was “Active” each time. The IC50 (in general, the concentration that inhibits the measured activity by half) in [9] was found to be 710 nM.

Turning to `CC(=O)N[C@H]1[C@H](O[C@H]2[C@@H](O)[C@@H](CO)O[C@@H](O[C@H]3[C@H](O)[C@@H](O)[C@H](n4cc(-c5ccc(-c6cn(CCCC(=O)Nc7cccc(-c8cc(-c9cccc(NC(=O)CCCn%10cc(-c%11ccc(-c%12cn([C@@H]%13O[C@H](CO)[C@@H](O[C@@H]%14O[C@H](CO)[C@H](O)[C@H](O[C@@H]%15O[C@H](CO)[C@@H](O[C@@H]%16O[C@H](CO[C@]%17(C(=O)O)C[C@H](O)[C@@H](NC(C)=O)[C@H]([C@H](O)[C@H](O)CO)O%17)[C@H](O)[C@H](O)[C@H]%16O)[C@H](O)[C@H]%15NC(C)=O)[C@H]%14O)[C@H](O)[C@H]%13O)nn%12)cc%11)nn%10)c9)cc(-c9cccc(NC(=O)CCCn%10cc(-c%11ccc(-c%12cn([C@@H]%13O[C@H](CO)[C@@H](O[C@@H]%14O[C@H](CO)[C@H](O)[C@H](O[C@@H]%15O[C@H](CO)[C@@H](O[C@@H]%16O[C@H](CO[C@]%17(C(=O)O)C[C@H](O)[C@@H](NC(C)=O)[C@H]([C@H](O)[C@H](O)CO)O%17)[C@H](O)[C@H](O)[C@H]%16O)[C@H](O)[C@H]%15NC(C)=O)[C@H]%14O)[C@H](O)[C@H]%13O)nn%12)cc%11)nn%10)c9)c8)c7)nn6)cc5)nn4)O[C@@H]3CO)[C@@H]2O)O[C@H](CO)[C@@H](O[C@@H]2O[C@H](CO[C@]3(C(=O)O)C[C@H](O)[C@@H](NC(C)=O)[C@H]([C@H](O)[C@H](O)CO)O3)[C@H](O)[C@H](O)[C@H]2O)[C@@H]1O`, the IC50 in data set [10] was found to be 4.4 µM; in [11], 2700 nM; in [9], 710 nM. In data set [2], the Ki worked out at 9.4 µM. Besides, the Ratio IC50 in [3] was 38; in data set [7], 428. For the same compound, the inhibition entry in [4], in data set [5] and in data set [6] was “Active” in each case. Besides, the Activity result in data set [12] is given as “Non-Toxic”. Moreover, in data set [13], the result was Active. This compound displayed an Imax in [14] of 50%.
